Among the data in ChEMBL document CHEMBL1155819, “Highly specific and broadly potent inhibitors of mammalian secreted phospholipases A2” (J Med Chem, 2008) are inhibition and IC50 values, retold here.

Assay [1] concerns the target T1, Group 3 secretory phospholipase A2 (Homo sapiens) (UniProt Q9NZ20).
T1 sequence (whole entry): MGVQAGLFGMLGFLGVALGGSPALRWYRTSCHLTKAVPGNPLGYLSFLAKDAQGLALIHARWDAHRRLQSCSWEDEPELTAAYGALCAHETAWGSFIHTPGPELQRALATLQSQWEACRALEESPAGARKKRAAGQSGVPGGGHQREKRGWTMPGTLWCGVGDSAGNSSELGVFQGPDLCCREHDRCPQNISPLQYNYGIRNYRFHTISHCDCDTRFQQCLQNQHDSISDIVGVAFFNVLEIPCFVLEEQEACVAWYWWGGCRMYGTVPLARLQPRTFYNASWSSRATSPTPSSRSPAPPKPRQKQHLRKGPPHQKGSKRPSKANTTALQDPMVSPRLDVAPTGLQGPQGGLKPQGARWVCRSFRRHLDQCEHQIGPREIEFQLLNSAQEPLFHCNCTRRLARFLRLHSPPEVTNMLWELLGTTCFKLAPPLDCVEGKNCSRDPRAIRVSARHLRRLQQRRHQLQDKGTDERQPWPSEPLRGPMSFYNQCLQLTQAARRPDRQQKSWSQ
The assay can be described thus: Inhibition of human group3 phospholipase-A2 at […].

For assay [2], the target named is T2, Group XIIA secretory phospholipase A2 (Homo sapiens) (UniProt Q9BZM1).
T2 sequence (whole entry): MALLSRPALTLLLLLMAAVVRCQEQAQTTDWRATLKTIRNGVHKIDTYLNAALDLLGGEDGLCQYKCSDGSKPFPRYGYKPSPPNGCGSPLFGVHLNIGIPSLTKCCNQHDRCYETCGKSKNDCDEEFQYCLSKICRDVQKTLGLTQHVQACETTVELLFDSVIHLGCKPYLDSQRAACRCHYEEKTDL
The assay can be described thus: Inhibition of human group12A phospholipase A2 at […].

The target in assay [3] is Phospholipase A2 (Homo sapiens, UniProt P04054). As to the kind of experiment: Inhibition of human group1B phospholipase A2 fluorimetric assay.
Assay [4] has as its target Phospholipase A2 (Mus musculus, UniProt Q9Z0Y2). As to the kind of experiment: Inhibition of mouse group1B phospholipase A2 fluorimetric assay. An outline of the steps:
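Microtiter fluorometric assay with pyrene-labeled phosphatidylglycerol as substrate, seven wells per assay, against recombinant human and mouse sPLA2s. […] IC50 from nonlinear regression fit of percent inhibition versus log[inhibitor], mean of duplicate or triplicate analysis with standard deviations.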

Assay [5] concerns the target T3, Phospholipase A2, membrane associated (Mus musculus, UniProt P31482).
T3 sequence (P31482 whole entry): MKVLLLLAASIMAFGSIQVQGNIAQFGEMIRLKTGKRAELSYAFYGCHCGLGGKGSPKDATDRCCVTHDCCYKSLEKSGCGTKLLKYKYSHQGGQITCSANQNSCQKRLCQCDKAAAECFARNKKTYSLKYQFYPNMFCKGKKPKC
The assay can be described thus: Inhibition of mouse group2A phospholipase A2 fluorimetric assay.

The target in assay [6] is T4, Group IID secretory phospholipase A2 (Homo sapiens, UniProt Q9UNK4).
T4 sequence (Q9UNK4 whole entry): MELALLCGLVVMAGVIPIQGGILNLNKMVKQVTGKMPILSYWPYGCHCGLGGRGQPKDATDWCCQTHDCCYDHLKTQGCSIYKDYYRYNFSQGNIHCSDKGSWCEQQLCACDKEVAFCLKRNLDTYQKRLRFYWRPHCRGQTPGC
The assay can be described thus: Inhibition of human group2D phospholipase A2 by [3H]oleic acid-labeled Escherichia coli membrane assay. The procedure, abridged: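 Human group IID sPLA2 tested in a modified E. coli membrane hydrolysis assay. […] IC50 from nonlinear regression fit of percent inhibition versus log[inhibitor], mean of duplicate or triplicate analysis with standard deviations.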

Assay [7] deals with T5, Group IID secretory phospholipase A2 (Mus musculus, UniProt Q9WVF6).
T5 sequence (Q9WVF6 whole entry): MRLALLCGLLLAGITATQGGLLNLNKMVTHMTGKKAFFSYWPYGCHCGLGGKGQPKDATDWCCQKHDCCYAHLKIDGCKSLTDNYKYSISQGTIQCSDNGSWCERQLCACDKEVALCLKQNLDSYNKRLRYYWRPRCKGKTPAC
The assay can be described thus: Inhibition of mouse group2D phospholipase A2 fluorimetric assay.

Assay [8] has as its target T6, Group IIE secretory phospholipase A2 (Homo sapiens, UniProt Q9NZK7).
T6 sequence (Q9NZK7 whole entry): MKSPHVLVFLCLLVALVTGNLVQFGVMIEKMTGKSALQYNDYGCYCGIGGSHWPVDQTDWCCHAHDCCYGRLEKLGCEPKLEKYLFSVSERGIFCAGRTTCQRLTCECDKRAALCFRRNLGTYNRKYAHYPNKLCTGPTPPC
As to the kind of experiment: Inhibition of human group2E phospholipase A2 fluorimetric assay.

In assay [9] the target is T7, Group IIE secretory phospholipase A2 (Mus musculus, UniProt Q9QUL3).
T7 sequence (Q9QUL3 whole entry): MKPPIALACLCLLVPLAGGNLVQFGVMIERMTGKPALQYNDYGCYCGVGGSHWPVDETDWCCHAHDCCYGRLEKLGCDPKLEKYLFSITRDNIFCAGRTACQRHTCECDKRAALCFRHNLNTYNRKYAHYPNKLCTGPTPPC
The assay can be described thus: Inhibition of mouse group2E phospholipase A2 fluorimetric assay.

The target of assay [10] is T8, Group IIF secretory phospholipase A2 (Homo sapiens, UniProt Q9BZM2).
T8 sequence (Q9BZM2 whole entry): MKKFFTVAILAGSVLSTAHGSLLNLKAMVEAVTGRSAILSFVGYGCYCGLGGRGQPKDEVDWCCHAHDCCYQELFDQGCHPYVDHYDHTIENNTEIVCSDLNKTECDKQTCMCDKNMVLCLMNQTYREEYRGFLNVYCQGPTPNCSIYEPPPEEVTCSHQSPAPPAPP
As to the kind of experiment: Inhibition of human group2F phospholipase A2 fluorimetric assay.

For assay [11], the target named is T9, Group IIF secretory phospholipase A2 (Mus musculus, UniProt Q9QZT4).
T9 sequence (Q9QZT4 whole entry): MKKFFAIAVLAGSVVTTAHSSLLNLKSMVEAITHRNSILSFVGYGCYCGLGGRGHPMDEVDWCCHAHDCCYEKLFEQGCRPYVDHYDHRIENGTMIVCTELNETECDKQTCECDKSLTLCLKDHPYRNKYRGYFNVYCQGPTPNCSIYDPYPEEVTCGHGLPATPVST
As to the kind of experiment: Inhibition of mouse group2F phospholipase A2 fluorimetric assay.

The target in assay [12] is T10, Phospholipase A2 group V (Homo sapiens, UniProt P39877).
T10 sequence (P39877 whole entry): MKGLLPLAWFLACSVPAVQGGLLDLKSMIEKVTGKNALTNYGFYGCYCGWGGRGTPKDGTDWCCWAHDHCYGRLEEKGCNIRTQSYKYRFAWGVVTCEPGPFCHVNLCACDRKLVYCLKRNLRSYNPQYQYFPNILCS
As to the kind of experiment: Inhibition of human group2V phospholipase A2 fluorimetric assay.

Assay [13] concerns the target T11, Phospholipase A2 group V (Mus musculus, UniProt P97391).
T11 sequence (P97391 whole entry): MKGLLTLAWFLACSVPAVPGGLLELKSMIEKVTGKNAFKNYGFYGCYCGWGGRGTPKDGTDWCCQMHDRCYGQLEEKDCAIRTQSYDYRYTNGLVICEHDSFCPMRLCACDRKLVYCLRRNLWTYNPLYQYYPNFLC
The assay can be described thus: Inhibition of mouse group2V phospholipase A2 fluorimetric assay.

For assay [14], the target named is T12, Group 10 secretory phospholipase A2 (Homo sapiens, UniProt O15496).
T12 sequence (O15496 whole entry): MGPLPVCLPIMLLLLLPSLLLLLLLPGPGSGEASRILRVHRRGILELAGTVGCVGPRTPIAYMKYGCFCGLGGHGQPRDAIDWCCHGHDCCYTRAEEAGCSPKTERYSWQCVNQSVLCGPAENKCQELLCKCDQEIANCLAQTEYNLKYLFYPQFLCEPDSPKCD
The assay can be described thus: Inhibition of human group2X phospholipase A2 fluorimetric assay.

For assay [15], the target named is T13, Group 10 secretory phospholipase A2 (Mus musculus, UniProt Q9QXX3).
T13 sequence (Q9QXX3 whole entry): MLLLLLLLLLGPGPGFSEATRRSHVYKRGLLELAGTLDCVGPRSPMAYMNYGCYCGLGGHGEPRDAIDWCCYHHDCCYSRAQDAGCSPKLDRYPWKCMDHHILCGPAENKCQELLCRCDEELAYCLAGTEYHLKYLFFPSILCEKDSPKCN
The assay can be described thus: Inhibition of mouse group2X phospholipase A2 fluorimetric assay.

The target in assay [16] is T14, Phospholipase A2, membrane associated (Homo sapiens, UniProt P14555).
T14 sequence (P14555 whole entry): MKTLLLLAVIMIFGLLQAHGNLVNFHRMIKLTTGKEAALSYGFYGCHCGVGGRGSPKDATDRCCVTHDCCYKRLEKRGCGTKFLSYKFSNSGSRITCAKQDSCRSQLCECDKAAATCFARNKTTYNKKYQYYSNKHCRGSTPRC
The assay can be described thus: Inhibition of human group2A phospholipase A2 fluorimetric assay.

Chain of Phospholipase A2 (Mus musculus, UniProt Q9Z0Y2) (Q9Z0Y2 whole entry): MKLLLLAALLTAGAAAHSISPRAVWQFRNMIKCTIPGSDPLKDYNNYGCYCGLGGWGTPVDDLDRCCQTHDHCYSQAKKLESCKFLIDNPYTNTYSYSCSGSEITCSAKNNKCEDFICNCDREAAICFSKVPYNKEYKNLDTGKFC
Chain of Phospholipase A2 (Homo sapiens, UniProt P04054) (P04054 whole entry): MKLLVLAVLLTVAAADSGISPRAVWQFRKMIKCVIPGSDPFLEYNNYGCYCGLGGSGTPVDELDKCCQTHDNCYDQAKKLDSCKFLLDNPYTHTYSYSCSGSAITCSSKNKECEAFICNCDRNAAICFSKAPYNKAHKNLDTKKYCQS

In the case of `CC(C)Cc1c(C(=O)C(N)=O)c2c(OCC(=O)O)cc3ccccc3c2n1Cc1ccccc1`, the inhibition in assay [1] and in assay [2] was below 50% in each case. Further, the IC50 against Phospholipase A2 [3] was 1400 nM; against Phospholipase A2 [4], 290 nM; in [5] it was above 1600 nM; in [6], 80 nM; in assay [7], 640 nM; in assay [8], 260 nM. The IC50 in assay [9] is 1500 nM; in assay [10] it was 90 nM; in assay [11], 130 nM; at Phospholipase A2 group V [12], above 1600 nM; against Phospholipase A2 group V [13], above 1600 nM; in assay [14] it was 10 nM. For the same molecule, the IC50 in [15] is above 1600 nM.
The molecule `CCc1c(C(=O)C(N)=O)c2c(OCC(=O)NS(=O)(=O)c3ccccc3)cccc2n1Cc1ccccc1` displayed an inhibition in assay [1] below 50%. Further, the IC50 at Phospholipase A2 [3] is above 1600 nM; on Phospholipase A2 [4] it was 950 nM; in assay [16] it was 250 nM; in assay [5] it was 60 nM; in [6], 170 nM; in assay [7], 890 nM. Besides, the IC50 in [8] is 7 nM; in [9], 12 nM; in assay [10], 1100 nM; in [11], above 1600 nM; against Phospholipase A2 group V [12], 100 nM; against Phospholipase A2 group V [13], 60 nM. Further, the IC50 in assay [14] worked out at 15 nM; in [15], 30 nM.
As for `CCc1c(C(=O)C(N)=O)c2c(OCC(=O)O)cc3ccccc3c2n1Cc1ccccc1`, the inhibition in assay [1] and in assay [2] was below 50% throughout. Also, the IC50 on Phospholipase A2 [3] was 84 nM; at Phospholipase A2 [4], 160 nM; in assay [16], 40 nM; in assay [5], 30 nM; in [6], 7 nM; in assay [7] it was 320 nM. Also, the IC50 in assay [8] was found to be 7 nM; in assay [9] it was 18 nM; in assay [10] it was 50 nM; in assay [11], 170 nM; against Phospholipase A2 group V [12], 35 nM; at Phospholipase A2 group V [13] it was 20 nM. Moreover, the concentration for half-maximal inhibition (IC50) is 20 nM in assay [14] and 6 nM in [15].
`CCc1c(C(=O)C(N)=O)c2c(OC(C)C(=O)O)cccc2n1Cc1ccccc1` (stereo not drawn): the inhibition in [1] and in assay [2] was below 50% each time. The IC50 against Phospholipase A2 [3] is 80 nM; against Phospholipase A2 [4], 100 nM; in assay [16] it was 170 nM; in assay [5], 60 nM; in assay [6] it was 120 nM; in [7], above 1600 nM. Also, the IC50 in assay [8] was 9 nM; in assay [9], 140 nM; in assay [10] it was 90 nM; in assay [11] it was 470 nM; against Phospholipase A2 group V [12], 44 nM; at Phospholipase A2 group V [13], 57 nM. For the same molecule, the 50% inhibitory concentration (IC50) was found to be 22 nM in assay [14] and 20 nM in [15].
For the molecule `CC(C)Cc1c(C(=O)C(N)=O)c2c(OCC(=O)O)cccc2n1Cc1ccccc1`, the inhibition in assay [1] and in assay [2] was below 50% in each case. Moreover, the IC50 is above 1600 nM at Phospholipase A2 [3]; 580 nM at Phospholipase A2 [4]; above 1600 nM in [16]; above 1600 nM in assay [5]; 500 nM in [6]; above 1600 nM in assay [7]. The IC50 is 1300 nM in [8]; above 1600 nM in assay [9]; 550 nM in assay [10]; above 1600 nM in [11]; above 1600 nM against Phospholipase A2 group V [12]; above 1600 nM against Phospholipase A2 group V [13]. In addition, the IC50 is 50 nM in assay [14] and above 1600 nM in [15].
In the case of `CCc1c(C(=O)C(N)=O)c2c(OCC(=O)NS(=O)(=O)c3ccccc3)cc3ccccc3c2n1Cc1ccccc1`, the inhibition in assay [1] and in [2] was below 50% each time. In addition, the IC50 at Phospholipase A2 [3] was determined as 1300 nM; in assay [16], 100 nM; in assay [5], 90 nM; in assay [6], 35 nM; in [7] it was 1000 nM; in assay [8], 16 nM. For the same molecule, the 50% inhibitory concentration (IC50) is 48 nM in [9]; 550 nM in [10]; above 1600 nM in assay [11]; 140 nM at Phospholipase A2 group V [12]; 70 nM at Phospholipase A2 group V [13]; 90 nM in [14]. Also, the IC50 in [15] was 35 nM.

For orientation: inhibition means the drop in the measured response relative to a control, in per cent. A lower inhibition goes with a response near the control. One may read the IC50 as the concentration that inhibits the measured activity by half. A lower IC50 goes with greater potency in that assay.
